In data set [1] the test system is SK-OV-3. Briefly: Cytotoxicity against human SK-OV3 cells by neutral red assay. It is filed as functional, cell-based. The procedure, abridged:
(§1)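 Cells were seeded at 25,000 per well and incubated 24 h. Test samples were added at a range of concentrations, followed by a further 48 h incubation. Viable cells were quantified by Neutral Red uptake, and IC50 was read from dose curves of percent growth versus concentration.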

Data set [2] deals with BT-549. In words: Cytotoxicity against human BT549 cells by neutral red assay. It is filed as functional, cell-based. The procedure, abridged: as §1
Data set [3] has as its system Cryptococcus neoformans. In words: Antifungal activity against Cryptococcus neoformans. It is filed as functional, organism-based. The essentials: (§2)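 Modified NCCLS broth microdilution. Samples in DMSO were serially diluted in 0.9% saline and tested in duplicate. Inocula were matched to the 0.5 McFarland standard by absorbance at 630 nm, then diluted in broth. Growth, solvent and media controls were included. Plates were read at 630 nm before and after incubation, and IC50 was taken from percent growth versus concentration.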

For data set [4], the system named is Leishmania donovani. Briefly: Antileishmanial activity against Leishmania donovani promastigotes after 48 hrs by Alamar blue assay. It is filed as functional, organism-based. The procedure, abridged:
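L. donovani promastigotes were grown in RPMI 1640 with 10% fetal calf serum at 26 C. A 3-day-old culture was diluted to 5 × 10^5 promastigotes/mL, and drug dilutions were made directly in the cell suspension. After 48 h at 26 C, growth was read by Alamar Blue fluorescence (ex 544/em 590 nm). IC50 and IC90 came from percent growth versus concentration curves.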
On the technique in general: The colour change of resazurin is a common sign of viable cells or microbes.

In data set [5] the test system is Staphylococcus aureus. Briefly: Antibacterial activity against methicillin-resistant Staphylococcus aureus. It counts as functional, organism-based. The procedure, abridged:
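Modified NCCLS broth microdilution. Samples in DMSO serially diluted in 0.9% saline, tested in duplicate. Inoculum set against 0.5 McFarland standard by absorbance at 630 nm, then diluted in broth. Growth, solvent and media controls included. Plates read at 630 nm before and after incubation. IC50 from percent growth vs concentration; MIC = lowest concentration with no detectable growth.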

For data set [6], the system named is Vero. Briefly: Cytotoxicity against african green monkey Vero cells by neutral red assay. It counts as cell-based. As to conditions: chlorocebus sabaeus. The procedure, abridged:
as §1

In data set [7] the test system is Candida albicans. In words: Antifungal activity against Candida albicans. It counts as functional, organism-based. The procedure, abridged: as §2
For data set [8], the system named is SK-MEL. In words: Cytotoxicity against human SKMEL cells by neutral red assay. It counts as functional, cell-based. The essentials:
as §1

Data set [9] has as its system KB. In words: Cytotoxicity against human KB cells by neutral red assay. It counts as functional, cell-based. The procedure, abridged: as §1
Data set [10] relates to Aspergillus fumigatus. In words: Antifungal activity against Aspergillus fumigatus. It counts as functional, organism-based. The essentials:
as §2

Data set [11] can be described thus: Cytotoxicity against pig LLC-PK11 cells by neutral red assay. It counts as cell-based. Conditions: Sus scrofa. The procedure, abridged: as §1
Data set [12] deals with SK-MEL. In words: Cytotoxicity against human SKMEL cells by neutral red assay up to 25 ug/mL. It counts as functional, cell-based. The procedure, abridged:
as §1

The nature of data set [13]: Cytotoxicity against pig LLC-PK11 cells by neutral red assay up to 25 ug/mL. It counts as cell-based, Sus scrofa. The procedure, abridged: as §1
In data set [14] the test system is KB. In words: Cytotoxicity against human KB cells by neutral red assay up to 25 ug/mL. It counts as functional, cell-based. The essentials: as §1
In data set [15] the test system is SK-OV-3. In words: Cytotoxicity against human SK-OV3 cells by neutral red assay up to 25 ug/mL. It counts as functional, cell-based. The procedure, abridged: as §1
Data set [16] is described as follows: Selectivity index, ratio of IC50 for african green monkey (Cercopithecus aethiops) Vero cells to IC50 for Plasmodium falciparum W2. It is filed as functional. The essentials: (§3)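 The index is IC50 in Vero cells (Neutral Red, 48 h exposure) divided by IC50 against P. falciparum D6 or W2. For the parasite assay, infected erythrocytes at 2% parasitemia and 2% hematocrit in RPMI 1640 with 10% human serum were incubated 72 h at 37 C under 90% N2, 5% O2, 5% CO2. Parasite LDH was measured with Malstat plus NBT/PES at 650 nm.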

Data set [17] in a line: Selectivity index, ratio of IC50 for african green monkey (Cercopithecus aethiops) Vero cells to IC50 for Plasmodium falciparum D6. It counts as functional. The essentials: as §3
The test system of data set [18] is Plasmodium falciparum. In words: Antimalarial activity against chloroquine-resistant Plasmodium falciparum W2 by LDH release. It is filed as functional, organism-based. The procedure, abridged: (§4)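 Infected red cells (W2 or D6), 2% parasitemia, 2% hematocrit, in RPMI 1640 with 10% human serum and 60 µg/mL amikacin, exposed to serial sample dilutions. Incubated 72 h at 37 C under 90% N2/5% O2/5% CO2. Parasite LDH measured with Malstat reagent (30 min, room temperature), then NBT/PES 1 h in dark, stopped with 5% acetic acid, read at 650 nm. IC50 from dose-response curves.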
In general terms: Release of lactate dehydrogenase indicates damage to the cell membrane.

The subject of data set [19] is Plasmodium falciparum. In words: Antimalarial activity against chloroquine-sensitive Plasmodium falciparum D6 by LDH release assay. It is filed as functional, organism-based. The procedure, abridged:
as §4

Data set [20] relates to Vero. In words: Cytotoxicity against african green monkey Vero cells by neutral red assay up to 25 ug/mL. It counts as cell-based. As to conditions: chlorocebus sabaeus. The procedure, abridged: as §1
For data set [21], the system named is BT-549. Briefly: Cytotoxicity against human BT549 cells by neutral red assay up to 25 ug/mL. It is filed as functional, cell-based. The procedure, abridged: as §1

Values after ≈ are worked out from the molar mass of the structure shown. Active and inactive are the calls of the source. No cut-off for these calls is given here.

From ChEMBL document CHEMBL1143930, “S-Euglobals: biomimetic synthesis, antileishmanial, antimalarial, and antimicrobial activities” (Bioorg Med Chem, 2008) come the findings set out here.

As a reminder, the IC50 is the concentration at which inhibition is half-maximal. One may read the IC90 as the concentration at which the effect reaches the 90% level. Broadly, the MIC is the lowest concentration found to suppress growth.

As to `CC(C)CC(=O)c1c(O)c(C=O)c2c(c1O)C[C@H]1C[C@H]3C[C@H](C3(C)C)[C@@]1(CCO)O2`, the IC50 in data set [1] was 25 µg/mL (≈ 60 µM); in data set [2] it was 18.5 µg/mL (≈ 44.4 µM); in data set [4], 9.5 µg/mL (≈ 22.8 µM); in data set [5] it was 1 µg/mL (≈ 2.4 µM); in data set [6] it was 20 µg/mL (≈ 48 µM); in [8] it was 25 µg/mL (≈ 60 µM). The results for the IC50 in data set [9] and in data set [11] were 20 µg/mL (≈ 48 µM) and 25 µg/mL (≈ 60 µM), respectively. In addition, the outcome in data set [3], in data set [7] and in data set [10] was inactive. In data set [4], this compound returned an IC90 of 33 µg/mL (≈ 79.2 µM). This compound displayed an MIC in [5] of 5 µg/mL (≈ 12 µM).

In the case of `CC(C)CC(=O)c1c(O)c(C=O)c(O)c2c1O[C@@]1(CCO)[C@@H](C2)C[C@H]2C[C@@H]1C2(C)C`, the IC50 in [1] was above 25 µg/mL; in data set [2], above 25 µg/mL; in data set [4], 32 µg/mL (≈ 76.8 µM); in [5], 5 µg/mL (≈ 12 µM); in data set [6] it was above 25 µg/mL; in data set [9], above 25 µg/mL. In [11], this compound registered an IC50 above 25 µg/mL. Moreover, the result in data set [3], in [12], in data set [7] and in data set [10] was inactive.

In the case of `CC(C)CC(=O)c1c(O)c2c(c(C(=O)CC(C)C)c1O)O[C@@]1(CO)[C@@H](C2)C[C@H]2C[C@@H]1C2(C)C`, the Activity entry in [13] was “Not Active”. Besides, the figures for the half-maximal inhibitory concentration (IC50) in [2], in data set [4] and in data set [6] were 25 µg/mL (≈ 54.5 µM), 24 µg/mL (≈ 52.3 µM) and above 25 µg/mL, respectively. Moreover, the outcome in data set [3], in [12], in [14], in [7], in [10] and in data set [15] was inactive.

Regarding `COc1cccc2c1C(=O)c1c(O)c3c(c(O)c1C2=O)C[C@@](O)(C(=O)CO)C[C@@H]3O[C@H]1C[C@H](N)[C@H](O)[C@H](C)O1` [DOXORUBICIN], the IC50 in data set [1] worked out at 0.75 µg/mL (≈ 1.38 µM); in data set [2], 0.6 µg/mL (≈ 1.1 µM); in [8], 0.6 µg/mL (≈ 1.1 µM); in data set [9] it was 0.9 µg/mL (≈ 1.66 µM); in data set [11] it was 0.5 µg/mL (≈ 0.92 µM).

`CC(C)C[C@@H]1C[C@@]2(CC[C@@H]3C[C@H]2C3(C)C)Oc2c(C=O)c(O)c(C=O)c(O)c21` [ROBUSTADIAL A]: the IC50 was above 25 µg/mL in data set [1]; 19 µg/mL (≈ 49.2 µM) in [2]; 20 µg/mL (≈ 51.7 µM) in data set [4]; 19 µg/mL (≈ 49.2 µM) in [6]; 2.8 µg/mL (≈ 7.24 µM) in [18]; above 25 µg/mL in data set [8]. For the same compound, the figures for the IC50 in [19] and in data set [11] were 4.76 µg/mL (≈ 12.3 µM) and 17 µg/mL (≈ 44 µM), respectively. The outcome in data set [3], in [14], in [7] and in data set [10] was inactive. The results for the Selectivity index in data set [16] and in [17] were 6.8 and 4, respectively. Further, the IC90 in data set [4] worked out at 39 µg/mL (≈ 101 µM).

For `CC(C)C[C@H]1C[C@]2(CC[C@@H]3C[C@H]2C3(C)C)Oc2c(C=O)c(O)c(C=O)c(O)c21` [ROBUSTADIAL B], the Activity result in data set [13] and in data set [20] was “Not Active” each time. The IC50 in [2] worked out at 25 µg/mL (≈ 64.7 µM); in data set [4], 16 µg/mL (≈ 41.4 µM); in data set [18] it was 4.76 µg/mL (≈ 12.3 µM); in [19], 4.5 µg/mL (≈ 11.6 µM). The result in data set [3], in [12], in data set [14], in data set [7], in data set [10] and in [15] was inactive. Further, the Selectivity index is recorded as above 5.3 in data set [16] and above 5.6 in data set [17]. The compound also yielded a 90% effect concentration (IC90) in [4] of 16 µg/mL (≈ 41.4 µM).

For `C[C@@H]1CC[C@H]2[C@@H](C)C(=O)O[C@@H]3O[C@@]4(C)CC[C@@H]1[C@]32OO4` [ARTEMISININ], the half-maximal inhibitory concentration (IC50) in [18] came out at 0.0075 µg/mL (≈ 0.0266 µM); in data set [19] it was 0.014 µg/mL (≈ 0.0496 µM).

`CC1(C)[C@H]2[C@@H]1CC[C@@H]1Cc3c(O)c(C=O)c(O)c(C=O)c3O[C@@]12C`: the Activity result in data set [13] and in [20] was “Not Active” throughout. Further, the half-maximal inhibitory concentration (IC50) in data set [2] was above 25 µg/mL; in data set [4], 20 µg/mL (≈ 60.5 µM); in [9], 20 µg/mL (≈ 60.5 µM). Besides, the outcome in data set [3], in data set [12], in data set [7], in [10] and in [15] was inactive. Besides, the concentration for an effect of 90% (IC90) in [4] came to 40 µg/mL (≈ 121 µM).

As to `CC(C)CC(=O)c1c(O)c(C=O)c2c(c1O)C[C@H]1CC[C@H]3[C@H](C3(C)C)[C@@]1(C)O2`, the IC50 in data set [1] is above 25 µg/mL; in data set [2] it was above 25 µg/mL; in [4], 2.4 µg/mL (≈ 6.21 µM); in data set [11] it was above 25 µg/mL. Further, in data set [20], the Activity entry is listed as “Not Active”. Besides, the outcome in [3], in [12], in data set [14], in data set [7] and in data set [10] was inactive. Also, in [4], the 90% effect concentration (IC90) stood at 8 µg/mL (≈ 20.7 µM).

On to `CC(C)CC(=O)c1c(O)c(C=O)c(O)c2c1O[C@@]1(C)[C@H](CC[C@H]3[C@@H]1C3(C)C)C2`, for which the Activity entry in data set [13] and in [20] was “Not Active” in each case. Besides, the outcome in data set [3], in [21], in data set [14], in data set [7], in data set [10] and in [15] was inactive. Further, the Selectivity index is reported as above 9.3 in [16] and above 7.4 in data set [17]. The IC50 in [4] came out at 5.5 µg/mL (≈ 14.2 µM); in data set [18], 2.7 µg/mL (≈ 6.99 µM); in data set [8] it was 25 µg/mL (≈ 64.7 µM); in data set [19], 3.4 µg/mL (≈ 8.8 µM). In data set [4], this compound showed a concentration for an effect of 90% (IC90) of 28 µg/mL (≈ 72.4 µM).
